Results from different studies.
Compare with care: the assays were run in different laboratories. ≈ marks a conversion by molar mass, not a printed value.
Organism: Candida albicans

Compound | read-out | technique | strain | tested at | time | endpoint | value
COc1ccc(N=Nc2c(N)nn3c(-c4ccc(C)cc4)cc(-c4ccc(OCc5ccccc5)cc4)nc23)cc1 | microbial killing | broth dilution | ATCC10231 |  |  | MFC | 125 µg/mL (≈ 231 µM)
CC(=O)ON=C1C=CC(=C(C#N)c2ccccc2)C=C1 | microbial killing | broth dilution | ATCC10231 |  | 48 h | MFC | 4 µg/mL (≈ 15.1 µM)
Cc1ccc(N=Nc2c(N)nn3c(-c4ccc(C)cc4)cc(-c4ccc(OCc5ccccc5)cc4)nc23)cc1 | microbial killing | broth dilution | ATCC10231 |  |  | MFC | 125 µg/mL (≈ 238 µM)
CCS(=O)(=O)Oc1cc(C=NNC(=O)CSc2nc3c(C)cccc3c(=O)n2-c2ccccc2)ccc1OC | microbial growth | well diffusion |  | 20 µg/mL |  | inhibition zone | 4 mm
Nc1nn2c(-c3ccco3)cc(-c3ccc(OCc4ccccc4)cc3)nc2c1N=Nc1ccc(F)cc1 | microbial killing | broth dilution | ATCC10231 |  |  | MFC | 500 µg/mL (≈ 991 µM)
CCS(=O)(=O)Oc1ccc(C=NNC(=O)CSc2nc3ccc(Cl)cc3c(=O)n2-c2ccccc2)cc1OC | microbial growth | well diffusion |  | 20 µg/mL |  | inhibition zone | 2 mm
OC(Cn1cncn1)(Cn1cncn1)c1ccc(F)cc1F | microbial growth | broth dilution | CGMCC2 |  | 48 h | MIC | 4 µM
Cc1cccc2c(=O)n(-c3ccccc3)c(SCC(=O)NN=Cc3ccc(OS(C)(=O)=O)cc3)nc12 | microbial growth | well diffusion |  | 20 µg/mL |  | inhibition zone | 4 mm
C#CCOC(=O)ON=C1C=CC(=C(C#N)c2ccccc2)C=C1 | microbial killing | broth dilution | ATCC10231 |  | 48 h | MFC | 8 µg/mL (≈ 26.3 µM)
OC(Cn1cncn1)(Cn1cncn1)c1ccc(F)cc1F | microbial growth | broth dilution | SN152 |  | 24 h | MIC | 2 µg/mL
C[C@@H]1[C@H](O)[C@@H](C)/C=C/C=C/C=C/C=C/C=C/C=C/C=C/[C@H](O[C@@H]2O[C@H](C)[C@@H](O)[C@H](N)[C@@H]2O)C[C@@H]2O[C@](O)(C[C@@H](O)C[C@@H](O)[C@H](O)CC[C@@H](O)C[C@@H](O)CC(=O)O[C@H]1C)C[C@H](O)[C@H]2C(=O)O | microbial growth | well diffusion |  | 20 µg/mL |  | inhibition zone | 4 mm
OC(Cn1cncn1)(Cn1cncn1)c1ccc(F)cc1F | microbial growth |  |  |  |  | IC50 | 1 µg/mL (≈ 3.27 µM)
Cc1ccc(-c2cc(-c3ccc(OCc4ccccc4)cc3)nc3c(N=Nc4ccc(F)cc4)c(N)nn23)cc1 | microbial killing | broth dilution | ATCC10231 |  |  | MFC | 125 µg/mL (≈ 236 µM)
CC(=O)N1CCN(c2ccc(OCC3COC(Cn4ccnc4)(c4ccc(Cl)cc4Cl)O3)cc2)CC1 (stereo not shown) | microbial growth | broth dilution | 17546 |  | 48 h | MIC | 1 µM
N#CC(=C1C=CC(=NOC(=O)c2ccccc2)C=C1)c1ccccc1 | microbial killing | broth dilution | ATCC10231 |  | 48 h | MFC | 256 µg/mL (≈ 784 µM)
CCS(=O)(=O)Oc1ccc(C=NNC(=O)CSc2nc3c(C)cccc3c(=O)n2-c2ccccc2)cc1 | microbial growth | well diffusion |  | 20 µg/mL |  | inhibition zone | 3 mm
Cc1ccc(N=Nc2c(N)nn3c(-c4ccc(Cl)cc4Cl)cc(-c4ccc(OCc5ccccc5)cc4)nc23)cc1 | microbial killing | broth dilution | ATCC10231 |  |  | MFC | 62.5 µg/mL (≈ 108 µM)
C[C@@H]1[C@H](O)[C@@H](C)/C=C/C=C/C=C/C=C/C=C/C=C/C=C/[C@H](O[C@@H]2O[C@H](C)[C@@H](O)[C@H](N)[C@@H]2O)C[C@@H]2O[C@](O)(C[C@@H](O)C[C@@H](O)[C@H](O)CC[C@@H](O)C[C@@H](O)CC(=O)O[C@H]1C)C[C@H](O)[C@H]2C(=O)O | microbial growth | broth dilution | SP3876 |  | 48 h | MIC | < 0.25 µM
Nc1ccc(S(=O)(=O)Nc2ncccn2)cc1 | microbial growth | well diffusion |  | 20 µg/mL |  | inhibition zone | 3 mm
